EphB4 antag: blocks human EphB4 binding to ephrin-B2; EphB4 LBD / TNYL-RAW-Alexa532 peptide, fluorescence polarization; AID 720; P54760; inhibition, % at 7 µM; actives 0.15% (n = 97,000);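 active means inhibition above the screen-wide mean inhibition plus 3 SD, cut at about 15% in these data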;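 further: 0% = DMSO wells and 100% = excess unlabeled TNYL-RAW peptide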
Rev-RRE block: HIV Rev-RRE protein-RNA interaction inhibition; actives 0.79% (n = 97,000); inhibition, % at 8 µM; Rev peptide-RRE RNA binding, FRET;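 active means inhibition above the screen-wide mean plus 3 SD, cut at about 35% in these data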;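 further: 0% = median DMSO wells and 100% = median Neomycin B control wells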
Target sequence (P05866 whole entry, looked up): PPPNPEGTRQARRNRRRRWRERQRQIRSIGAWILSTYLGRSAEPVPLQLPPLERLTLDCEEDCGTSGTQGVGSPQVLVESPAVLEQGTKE
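Test system – labelled RRE RNA duplex and labelled Rev peptide · Signal – fluorescein-to-Cy5 FRET, 480 nm excitation · Evaluation – % inhibition of FRET ratio versus controls · Benchmarks – DMSO low control, neomycin B high control · Incubation – 5 min RNA-compound premix plus 15 min binding step, 25 °C · Medium – HEPES pH 7.5 salt buffer with EDTA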
PTPN22 act: LYP (human) phosphatase activation; Q9Y2R2; recombinant LYP, DiFMUP fluorescence; 0 = plate median, 100 = signal doubled; activation, % at 2 µM; actives 0.11% (n = 96,000); AID 697;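 active means activation at 2 µM above a set limit, the mean plus 5 SD, cut at about 37% in these data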
LYP inh 2: LYP (human) phosphatase inhibition; actives 0.21% (n = 96,000); Q9Y2R2; inhibition, % at 2 µM; recombinant LYP catalytic domain, DiFMUP fluorescence;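 active means inhibition at 2 µM at or above a set limit, the screen mean plus 3 SD, cut at about 24% in these data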;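 further: 0% = DMSO with enzyme and 100% = enzyme fully blocked by orthovanadate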
* = called active by the depositor; [ ] = dose if it differs, or a comment. In the library only some 1.3% were active in any assay of this set; here they are far more common.

For CC(c1ccccc1)C1CC(=O)N(C2CCCCC2)C1=O (configuration not stated) the results were EphB4 antag 17*, Rev-RRE block 11, PTPN22 act 4 and LYP inh 2 -5.
Cc1cc(N2CCN(c3ccccn3)CC2)n2cc(-c3ccccc3)nc2n1 was read as EphB4 antag 16*, Rev-RRE block 4, PTPN22 act -3 and LYP inh 2 1.
`Cc1ccc(C2=Nc3ccccc3NC(C)(c3ccc(C)o3)C2)o1` (configuration not stated) gave EphB4 antag 0, Rev-RRE block 11, PTPN22 act -7 and LYP inh 2 10.
For Nn1cnnc1N/N=C/c1cc(Br)cc(Br)c1O the results were EphB4 antag 9, Rev-RRE block 7, PTPN22 act -24 and LYP inh 2 28*.
For Cc1cc(C)n(-c2nnc(C)n2/N=C/c2cc(Br)ccc2OCc2ccccc2)n1 the results were EphB4 antag -6, Rev-RRE block 5, PTPN22 act 2 and LYP inh 2 -3.
O=C(c1ccc(Cl)c(F)c1F)N1CCCC1 was read as EphB4 antag 2, Rev-RRE block -3, PTPN22 act -6 and LYP inh 2 9.
`COc1cc(N2CCCC2)c(OC)cc1/C=C(/C#N)c1ccc(Br)cc1` gave EphB4 antag -12, Rev-RRE block 114*[fluorescence artefact?], PTPN22 act 4 and LYP inh 2 -4.
`Cc1c(NC(=O)C(C)NCC2CCCO2)c(=O)n(-c2ccccc2)n1C` (configuration not stated) gave EphB4 antag -4, Rev-RRE block 6, PTPN22 act 0 and LYP inh 2 4.
Screening O=C(NC1CCN(C(=S)NCc2ccco2)CC1)C12CC3CC(CC(C3)C1)C2 returned EphB4 antag -1, Rev-RRE block -3, PTPN22 act -8 and LYP inh 2 5.
Cc1ccc(S(=O)(=O)Nc2cc(C(=O)Nc3cc(C)cc(C)c3)ccc2Cl)cc1 was read as EphB4 antag 4, Rev-RRE block 4, PTPN22 act 2 and LYP inh 2 -5.
CCNC(=S)NNC(=O)c1cccn(Cc2ccc(Cl)cc2)c1=O was read as EphB4 antag 2, Rev-RRE block -1, PTPN22 act -41 and LYP inh 2 42*.
`O=S1(=O)c2cccc3cccc(c23)N1Cc1nnc(-c2ccccc2Br)o1` gave EphB4 antag 16*, Rev-RRE block 11, PTPN22 act 2 and LYP inh 2 -4.
`COc1ccc(S(=O)(=O)c2c(N)n(Cc3ccco3)c3nc4ccccc4nc23)cc1` gave EphB4 antag 5, Rev-RRE block 53*, PTPN22 act -5 and LYP inh 2 4.
CCOC(=O)Cn1c(S(=O)(=O)Cc2ccc(F)cc2)nc(-c2ccccc2)c1-c1ccccc1 was read as EphB4 antag 6, Rev-RRE block 3, PTPN22 act -9 and LYP inh 2 13.
CN1CCCc2cc3c(C(F)(F)F)cc(=O)oc3nc21 was read as EphB4 antag 1, Rev-RRE block 71*, PTPN22 act -2 and LYP inh 2 1.
For Cc1ccccc1C(=O)c1cccn1CC(=O)NCCN1CCN(c2cccc(C)c2C)CC1 the results were EphB4 antag -3, Rev-RRE block 10, PTPN22 act 7 and LYP inh 2 -7.
Screening Cc1ccc(Nc2cnn(C34CC5CC(CC(CC(=O)O)(C5)C3)C4)c(=O)c2Cl)cc1 returned EphB4 antag 52*, Rev-RRE block 11, PTPN22 act 4 and LYP inh 2 0.
`CCOC(=O)N1CCC(n2c(SCC(=O)N3CCCC3)nc3ccccc3c2=O)CC1` gave EphB4 antag 0, Rev-RRE block 1, PTPN22 act -10 and LYP inh 2 12.
For CCOc1ccc(N2C(=O)C(Cl)=C(Nc3ccccc3O)C2=O)cc1 the results were EphB4 antag -2, Rev-RRE block 37*, PTPN22 act -4 and LYP inh 2 3.
C=CCc1c(C)nc(C)nc1N/N=C/c1ccccc1O was read as EphB4 antag -11, Rev-RRE block 41*, PTPN22 act -7 and LYP inh 2 10.
Screening COc1ccc(N(CC(=O)NN=C2CCCCCCC2)S(=O)(=O)c2ccccc2)cc1 returned EphB4 antag 0, Rev-RRE block 5, PTPN22 act -2 and LYP inh 2 0.
For Clc1ccc(-c2cn3cccnc3n2)cc1 the results were EphB4 antag 3, Rev-RRE block 4, PTPN22 act 12 and LYP inh 2 -8.
Cc1ccc(/C=C2/NC(=O)N(Cc3ccccc3)C2=O)s1 was read as EphB4 antag 2, Rev-RRE block 50*, PTPN22 act -8 and LYP inh 2 12.
Screening O=[N+]([O-])/C=C/c1cn(Cc2ccc(F)cc2)c2ccccc12 returned EphB4 antag 16*, Rev-RRE block 16, PTPN22 act 4 and LYP inh 2 0.
